Active and inactive are the calls of the source. The calls are words filed in the database; no cut-off is given here.
Legend:
[1] = tested on: A549; test: Decrease in Cdk1 protein level in synchronized human A549 cells at 5 uM after 18 hrs by Western blot analysis; format: functional, cell-based
In short: (§1)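 A549 cells synchronized with nocodazole (0.5 μg/ml, 15 h), then treated with compound (0, 0.5, 1.0, 2.0, 5.0 μM; final DMSO 0.2%) for 18 h at 37 °C. RIPA lysates with protease inhibitors, 40 μg protein on 12% SDS-PAGE, probed with rabbit polyclonal anti-human CDK1 or cyclin B1, ECL detection, densitometry; three experiments on different passages.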

[2] = tested on: A549; test: Cell cycle arrest in synchronized human A549 cells assessed as accumulation at G1/G0 phase at 0.5 uM after 48 hrs by propidium iodide staining-based flow cytometric analysis (reference value: 40.6 +/- 4.6%); format: functional
[3] = tested on: A549; test: Decrease in Cdk1 protein level in synchronized human A549 cells after 18 hrs by Western blot analysis; format: functional, cell-based; in short: as §1
[4] = tested on: UACC-903; test: Cytotoxicity against human UACC-903 cells after 24 hrs by MTS assay; format: functional, cell-based; settings: for IC50: UACC-903, 24 h
[5] = tested on: HT-29; test: Cytotoxicity against human HT-29 cells after 24 hrs by MTS assay; format: functional, cell-based; settings: for IC50: HT-29, 24 h
[6] = tested on: UACC-903; test: Cytotoxicity against human UACC-903 cells by MTS assay; format: functional, cell-based; settings: TDE = time-dependent effect
[7] = tested on: A549; test: Decrease in Cdk1 protein level in synchronized human A549 cells at 2 uM after 18 hrs by Western blot analysis; format: functional, cell-based; in short: as §1
[8] = tested on: A549; test: Cytotoxicity against human A549 cells by MTS assay; format: functional, cell-based; settings: TDE = time-dependent effect
[9] = tested on: A549; test: Cell cycle arrest in synchronized human A549 cells assessed as accumulation at G2/M phase after 48 hrs by propidium iodide staining-based flow cytometric analysis; format: functional
[10] = tested on: A549; test: Cell cycle arrest in synchronized human A549 cells assessed as accumulation at G2/M phase at 0.5 uM after 48 hrs by propidium iodide staining-based flow cytometric analysis (reference value: 18.2 +/- 2.1%); format: functional
[11] = tested on: A549; test: Cell cycle arrest in synchronized human A549 cells assessed as accumulation at S phase after 48 hrs by propidium iodide staining-based flow cytometric analysis; format: functional
[12] = tested on: A549; test: Decrease in cyclin B1 protein level in synchronized human A549 cells at 2 uM after 18 hrs by Western blot analysis; format: functional, cell-based; in short: as §1
[13] = tested on: HT-29; test: Cytotoxicity against human HT-29 cells after 72 hrs by MTS assay; format: functional, cell-based; settings: for IC50: HT-29, 72 h
[14] = tested on: A549; test: Cytotoxicity against human A549 cells after 72 hrs by MTS assay; format: functional, cell-based; settings: for IC50: A549, 72 h
[15] = tested on: UACC-903; test: Cytotoxicity against human UACC-903 cells after 72 hrs by MTS assay; format: functional, cell-based; settings: for IC50: UACC-903, 72 h
[16] = tested on: A549; test: Cell cycle arrest in synchronized human A549 cells assessed as accumulation at S phase at 10 uM after 48 hrs by propidium iodide staining-based flow cytometric analysis (reference value: 41.2 +/- 3.1%); format: functional
[17] = tested on: A549; test: Cell cycle arrest in synchronized human A549 cells assessed as accumulation at S phase at 0.5 uM after 48 hrs by propidium iodide staining-based flow cytometric analysis (reference value: 41.2 +/- 3.1%); format: functional
[18] = tested on: A549; test: Decrease in cyclin B1 protein level in synchronized human A549 cells after 18 hrs by Western blot analysis; format: functional, cell-based; in short: as §1
[19] = tested on: A549; test: Decrease in cyclin B1 protein level in synchronized human A549 cells at 5 uM after 18 hrs by Western blot analysis; format: functional, cell-based; in short: as §1
[20] = tested on: A549; test: Cytotoxicity against human A549 cells after 24 hrs by MTS assay; format: functional, cell-based; settings: for IC50: A549, 24 h
[21] = tested on: A549; test: Cell cycle arrest in synchronized human A549 cells assessed as accumulation at G2/M phase at 10 uM after 48 hrs by propidium iodide staining-based flow cytometric analysis (reference value: 18.2 +/- 2.1%); format: functional
[22] = tested on: HT-29; test: Cytotoxicity against human HT-29 cells by MTS assay; format: functional, cell-based; settings: TDE = time-dependent effect
[23] = tested on: A549; test: Cell cycle arrest in synchronized human A549 cells assessed as accumulation at G2/M phase at 2.5 uM after 48 hrs by propidium iodide staining-based flow cytometric analysis (reference value: 18.2 +/- 2.1%); format: functional
[24] = tested on: A549; test: Cell cycle arrest in synchronized human A549 cells assessed as accumulation at G1/G0 phase at 10 uM after 48 hrs by propidium iodide staining-based flow cytometric analysis (reference value: 40.6 +/- 4.6%); format: functional
[25] = tested on: A549; test: Cell cycle arrest in synchronized human A549 cells assessed as accumulation at G1/G0 phase at 2.5 uM after 48 hrs by propidium iodide staining-based flow cytometric analysis (reference value: 40.6 +/- 4.6%); format: functional
[26] = tested on: A549; test: Cell cycle arrest in synchronized human A549 cells assessed as accumulation at S phase at 2.5 uM after 48 hrs by propidium iodide staining-based flow cytometric analysis (reference value: 41.2 +/- 3.1%); format: functional

SMILES | Activity [2] [%] | Activity [3] | growth inhibition (GI) [4] | IC50 [4] [µM] | growth inhibition (GI) [5] | IC50 [5] [µM] | growth inhibition (GI) [6] | growth inhibition (GI) [8] | Activity [10] [%] | growth inhibition (GI) [13] | IC50 [13] [µM] | growth inhibition (GI) [14] | IC50 [14] [µM] | growth inhibition (GI) [15] | IC50 [15] [µM] | Activity [16] [%] | Activity [17] [%] | growth inhibition (GI) [20] | IC50 [20] [µM] | growth inhibition (GI) [22] | also measured
C=CCc1cc(-c2ccc(OC)c(CC=C)c2)ccc1O | 69.8 | Dose-dependent effect | Dose-dependent effect | 3.05 | Dose-dependent effect | 3.19 | tde | tde | 7.2 | Dose-dependent effect | 2 | Dose-dependent effect | 1.99 | Dose-dependent effect | 1.39 | 14.3 | 23 | Dose-dependent effect | 2.47 | tde | Activity [1]: Active; Activity [7]: Active; Activity [9]: Dose-dependent effect; Activity [11]: Dose-dependent effect; Activity [12]: Active; Activity [18]: Dose-dependent effect; Activity [19]: Active; Activity [21]: 2.8%; Activity [23]: 4.2%; Activity [24]: 82.8%; Activity [25]: 75.7%; Activity [26]: 20.2%
C=CCc1ccc(O)c(-c2cccc(CC=C)c2O)c1 |  |  | Dose-dependent effect | 22.3 | Dose-dependent effect | 17.4 | tde | tde |  | Dose-dependent effect | 12.4 | Dose-dependent effect | 1.08 | Dose-dependent effect | 17.4 |  |  | Dose-dependent effect | 2.04 | tde | 
C=CCc1cc(-c2cccc(CC=C)c2O)ccc1OC |  |  | Dose-dependent effect | 29 | Dose-dependent effect | 16.2 | tde | tde |  | Dose-dependent effect | 11.5 | Dose-dependent effect | 6.28 | Dose-dependent effect | 24.7 |  |  | Dose-dependent effect | 11.3 | tde | 
C=CCc1ccc(O)c(-c2ccc(OC)c(CC=C)c2)c1 [METHYLHONOKIOL] |  |  | Dose-dependent effect | 37.7 | Dose-dependent effect | 22.4 | tde | tde |  | Dose-dependent effect | 14.1 | Dose-dependent effect | 1.24 | Dose-dependent effect | 24.1 |  |  | Dose-dependent effect | 1.56 | tde | 
C=CCc1cc(-c2ccc(OC)c(CC=C)c2)c(O)c(-c2ccc(OC)c(CC=C)c2)c1 |  |  | Dose-dependent effect | 3.94 | Dose-dependent effect | 16.9 | tde | tde |  | Dose-dependent effect | 11.4 | Dose-dependent effect | 1.25 | Dose-dependent effect | 2.93 |  |  | Dose-dependent effect | 1.74 | tde | 
C=CCc1ccc(O)c(-c2ccc(O)c(CC=C)c2)c1 [HONOKIOL] | 50.5 | Dose-dependent effect | Dose-dependent effect | 7.45 | Dose-dependent effect | 23.9 | tde | tde | 11.6 | Dose-dependent effect | 13.2 | Dose-dependent effect | 7.75 | Dose-dependent effect | 5.1 | 21.7 | 37.9 | Dose-dependent effect | 12.5 | tde | Activity [18]: Dose-dependent effect; Activity [21]: 5.4%; Activity [23]: 10.8%; Activity [24]: 72.9%; Activity [25]: 61.1%; Activity [26]: 28.1%
C=CCc1cc(Br)c(O)c(-c2ccc(OC)c(CC=C)c2)c1 | 55.8 | Dose-dependent effect | Dose-dependent effect | 2.98 | Dose-dependent effect | 3.99 | tde | tde | 11.4 | Dose-dependent effect | 1.87 | Dose-dependent effect | 1.04 | Dose-dependent effect | 1.29 | 20.7 | 32.8 | Dose-dependent effect | 1.73 | tde | Activity [1]: Active; Activity [7]: Active; Activity [9]: Dose-dependent effect; Activity [11]: Dose-dependent effect; Activity [12]: Active; Activity [18]: Dose-dependent effect; Activity [19]: Active; Activity [21]: 3%; Activity [23]: 6.3%; Activity [24]: 76.4%; Activity [25]: 63.1%; Activity [26]: 30.6%

— ChEMBL document CHEMBL2016484, “In vitro growth inhibition of human cancer cells by novel honokiol analogs” (Bioorg Med Chem, 2012)
